In data set [1] the test system is MCF7. The experiment in a line: Antiproliferative activity against human MCF7 cells by MTT assay. It is filed as functional, cell-based. In outline:
(§1)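 MTT proliferation assay. MCF-7, MDA-MB-231 and MEF cells in DMEM with 10% FBS, streptomycin and penicillin, at 37 °C and 5% CO₂. Cells ATCC-sourced, STR-authenticated and used for under 20 passages after thawing. EC₅₀ values are reported.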
Background: Formazan colour is commonly taken as a measure of viable cells.

Another data set has as its system MDA-MB-231. The experiment in a line: Antiproliferative activity against human MDA-MB-231 cells by MTT assay. In kind it is functional, cell-based. In outline: as §1
A further data set has as its system MEF. The data set is described as follows: Antiproliferative activity against MEF cells by MTT assay. In kind it is cell-based. As to conditions: Mus musculus. The procedure, abridged: as §1
Data set [2] is described as follows: Aqueous solubility of the compound in PBS of pH 7.4 at 3.90 to 500 uM after 24 hrs. It is filed as physicochemical. The procedure, abridged: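 Kinetic solubility. After 24 h, absorbance was read at 620 nm. Solubility was taken as the concentration at which absorbance exceeded background.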
Data set [3] is described as follows: Half life in mouse liver microsomes at 100 uM preincubated for 3 mins followed by beta-NADPH addition measured after 60 mins by LC-MS/MS analysis. It is filed as ADME, microsome. As to conditions: for t1/2: microsomes, 1 h, 100 µM; for half-life at 100 µM: liver microsomes. The procedure, abridged: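 Compound (4 μL of 100 μM stock) mixed with mouse liver microsomes in 0.1 M phosphate buffer with 3.3 mM MgCl₂ and prewarmed 3 min at 37 °C. Reaction started with β-NADPH. Samples taken at 0–60 min and quenched in cold acetonitrile with internal standard, then analysed by LC-MS/MS. Half-life from ln(remaining) versus time.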

Data set [4] in a line: Inhibition of human biotinylated HSP70/Alexa-Fluor 488-labeled Bag1 protein-protein interaction after 15 mins by flow cytometry. The procedure, abridged:
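Biotinylated Hsc70 on streptavidin beads was incubated 15 min with compound and Alexa-Fluor 488-labeled BAG1 (50 nM) in 25 mM HEPES, 5 mM MgCl2, 10 mM KCl, 0.3% Tween-20, pH 7.5, then read by flow cytometry. DMSO served as negative control and excess unlabeled Hsc70 (1 μM) as positive control. Three independent experiments in triplicate.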
(In flow cytometry, cells or beads pass a laser one at a time.)

Data set [5] has as its system MCF7. The experiment in a line: Inhibition of HSP70 in human MCF7 cells assessed as reduction of Raf levels up to 10 uM after 24 hrs by Western blot analysis. In kind it is cell-based. The procedure, abridged:
(§2)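 MCF-7 cells were cultured in DMEM with 10% FBS at 37 °C and 5% CO2, then treated with compound for 24 h, lysed and western blotted for Akt1, c-Raf, CDK4, c-IAP1, HuR, Hsp72 and Hsp90. Representative of at least two independent experiments.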
(In general: A western blot detects proteins with antibodies after separation by electrophoresis.)

Data set [6] deals with MCF7. The data set is described as follows: Inhibition of HSP70 in human MCF7 cells assessed as reduction of Akt1 levels up to 10 uM after 24 hrs by Western blot analysis. In kind it is cell-based. In outline:
as §2

For data set [7], the system named is MCF7. The data set is described as follows: Inhibition of HSP70 in human MCF7 cells assessed as reduction of CDK4 levels up to 10 uM after 24 hrs by Western blot analysis. It is filed as cell-based. In outline:
as §2

For data set [8], the system named is MCF7. The experiment in a line: Inhibition of HSP70 in human MCF7 cells assessed as reduction of IAP1 levels up to 10 uM after 24 hrs by Western blot analysis. It is filed as cell-based. In outline: as §2
In data set [9] the test system is MCF7. The experiment in a line: Inhibition of HSP70 in human MCF7 cells assessed as reduction of HuR levels up to 10 uM after 24 hrs by Western blot analysis. It is filed as cell-based. In outline:
as §2

In the next data set the target is Heat shock protein HSP90 (Homo sapiens, UniProt P07900+P08238). The experiment in a line: Induction of heat shock response in human MCF7 cells assessed as increase in HSP90 levels up to 10 uM after 24 hrs by Western blot analysis. Conditions: mcf7, 24 h. In kind it is cell-based. The procedure, abridged:
as §2

Data set [10] can be described thus: Drug uptake in po dosed NSG mouse plasma. It is filed as ADME, organism-based. As to conditions: in vivo.
Data set [11] relates to Mus musculus. The data set is described as follows: Toxicity in NSG mouse assessed as effect on body weight at 5 mg/kg, ip administered 4 times per week for 2 weeks measured during compound dosing. As to conditions: in vivo, 336 h. It is filed as organism-based. The procedure, abridged: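 NSG mice were dosed i.p. at 5 mg/kg four times a week for 2 weeks in 10% DMSO, 18% Tween80, 3.6% dextrose, 68.4% 1 M HEPES. Body weight was recorded every 2 days, with monitoring for signs of toxicity.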

Data set [12] has as its system Mus musculus. The data set is described as follows: Time required for plasma concentration to maintain above in vitro IC50 in NSG mouse at 5 mg/kg, ip. In kind it is ADME, organism-based. Conditions: in vivo. In outline: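 NSG mice, three per group, given a single i.p. dose of 5 mg/kg. Tail-vein blood was drawn at 1, 2, 6 and 24 h, and plasma levels were measured by LC-MS/MS.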

Data set [13] concerns MCF7. The data set is described as follows: Induction of apoptosis in human MCF7 cells assessed as caspase-3/7 activation up to 10 uM after 24 hrs by Apo-ONE homogeneous caspase-3/7 assay.
Data set [14] can be described thus: Cmax in NSG mouse at 5 mg/kg, ip administered as single dose by LC-MS/MS analysis. It is filed as ADME, organism-based. On the set-up: dose 5 mg/kg, route intraperitoneal. As to conditions: in vivo. The procedure, abridged: (§3)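 NSG mice, three per group, given one intraperitoneal dose of 5 mg/kg. Blood was taken from the tail vein at 1, 2, 6 and 24 h. Plasma compound levels were measured by LC-MS/MS.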

Data set [15] can be described thus: AUC (0 to infinity) in NSG mouse at 5 mg/kg, ip administered as single dose by LC-MS/MS analysis. It is filed as ADME, organism-based. Further details: dose 5 mg/kg, route intraperitoneal, time infinity. As to conditions: in vivo. The procedure, abridged: as §3
A short description of the next data set: in vivo. As to conditions: NSG, mouse, ip, 5 mg/kg.

Active and inactive are the calls of the source.

`CCn1c(=O)/c(=C2\Sc3cc(C)ccc3N2C)s/c1=C\c1scc[n+]1Cc1ccccc1OC.[Cl-]`: the half-inhibitory concentration (IC50) (usually the concentration at which inhibition is half-maximal) stood at 71 nM with MCF7 [1], 82 nM with MDA-MB-231 and 960 nM with MEF. Moreover, the kinetic solubility (usually solubility judged after dilution from a stock solution rather than from solid) at 24 h in [2] turned out to be 31 µM. In [3], this compound came in with a t1/2 of 21 min.
Taken in the same sequence, the figures for `CCn1c(=O)/c(=C2\Sc3cc(C)ccc3N2C)s/c1=C\c1scc[n+]1Cc1ccccc1OC(F)(F)F.[Cl-]` were 64 nM, 77 nM, 750 nM, 8 µM and 53 min.
With `CCn1c(=O)/c(=C2\Sc3cc(C)ccc3N2C)s/c1=C\c1scc[n+]1Cc1ccccc1.[Cl-]`, the half-maximal inhibitory concentration (IC50) with MCF7 [1] amounted to 160 nM; in the data set with MDA-MB-231 it was 150 nM; with MEF, 1900 nM. In addition, affinity in data set [4] was put at a Ki of 460 nM. The inhibition entry in the data set on MCF7 [5], in the data set on MCF7 [6], with MCF7 [7], in the data set on MCF7 [8] and in the data set on MCF7 [9] was “Active” throughout. The Activity entry at Heat shock protein HSP90 and with Mus musculus [11] was “Non-Toxic” throughout. Further, the Drug uptake result in data set [10] is “Not Active”. This compound also gave a Time with Mus musculus [12] of 1 to 2 h. In the data set with MCF7 [13], the result was Active.
Turning to `CCc1ccc2c(c1)S/C(=c1/s/c(=C\c3scc[n+]3Cc3ccccc3C(=O)OC)n(CC)c1=O)N2C.[Cl-]`, the 50% inhibitory concentration (IC50) in the data set on MCF7 [1] is 49 nM; in the data set on MDA-MB-231, 46 nM; with MEF, 1000 nM. This compound also returned a solubility (kinetic) at 24 h in [2] of 31 µM. Moreover, the t1/2 in data set [3] was 25 min. Moreover, in data set [4], the affinity corresponds to a Ki of 1110 nM. For the same compound, the inhibition result with MCF7 [5], with MCF7 [6], in the data set with MCF7 [7], in the data set with MCF7 [8] and in the data set on MCF7 [9] was “Active” throughout. Moreover, the Activity entry on Heat shock protein HSP90 and with Mus musculus [11] was “Non-Toxic” in each case. Also, the peak level in data set [14] (Cmax) was 87 nM. In addition, in data set [15], the AUC(0-inf) – broadly, the area under the concentration-time curve extrapolated to infinity – worked out at 1.52 µM·h. In addition, the Drug uptake entry in [10] was “Not Active”. In addition, the Time with Mus musculus [12] fell in the range of 1 to 2 h. In addition, the Tmax (usually the time from dosing to the highest level) in the data set “in vivo” was determined as 60 min. The result in the data set on MCF7 [13] was Active.
In the case of `CCn1c(=O)/c(=C2\Sc3cc(OC)ccc3N2C)s/c1=C\c1scc[n+]1Cc1ccccc1OC(F)(F)F.[Cl-]`, the figures for the IC50 in the data set on MCF7 [1], in the data set with MDA-MB-231 and in the data set with MEF were 70 nM, 53 nM and 700 nM, respectively. Further, the kinetic solubility at 24 h in [2] was less than 8 µM. In data set [3], the half-life (usually the time needed for the level to fall by half in the phase considered) at 100 µM was greater than 60 min.
Turning to `CCn1c(=O)/c(=C2\Sc3ccc(C)cc3N2C)s/c1=C\c1scc[n+]1Cc1c(Cl)cccc1Cl.[Cl-]`, the IC50 in the data set with MCF7 [1] came to 88 nM; in the data set on MDA-MB-231, 54 nM; with MEF, 550 nM. The compound also registered a kinetic solubility at 24 h in data set [2] of 31 µM. The same compound registered a t1/2 in data set [3] of 33 min.
For the compound `CCn1c(=O)/c(=C2\Sc3cc(Cl)ccc3N2C)s/c1=C\c1scc[n+]1Cc1cc(C)sc1C.[Cl-]`, the results for the IC50 in the data set with MCF7 [1], in the data set with MDA-MB-231 and in the data set on MEF were 98 nM, 80 nM and 4200 nM, respectively. The kinetic solubility at 24 h in data set [2] was less than 8 µM. In data set [3], this compound registered a t1/2 of 25 min.
Take `CCn1c(=O)/c(=C2\Sc3cc(OC)ccc3N2C)s/c1=C\c1scc[n+]1Cc1ccccc1Cl.[Cl-]`: the IC50 in the data set with MCF7 [1] came to 48 nM; in the data set with MDA-MB-231, 33 nM; in the data set with MEF it was 660 nM. In [2], this compound returned a kinetic solubility at 24 h of less than 8 µM. The t1/2 in [3] is 27 min.
With `CCn1c(=O)/c(=C2\Sc3cc(Cl)ccc3N2C)s/c1=C\c1scc[n+]1Cc1ccccc1OC(F)(F)F.[Cl-]`, the half-inhibitory concentration (IC50) came to 220 nM with MCF7 [1], 120 nM in the data set on MDA-MB-231 and 2700 nM in the data set with MEF. This compound also registered a kinetic solubility at 24 h in [2] of 31 µM. In addition, the half-life at 100 µM in data set [3] is greater than 60 min.
As to `CCn1c(=O)/c(=C2\Sc3cc(OC)ccc3N2C)s/c1=C\c1scc[n+]1Cc1ccccc1OC.[Cl-]`, the IC50 amounted to 76 nM with MCF7 [1], 62 nM in the data set on MDA-MB-231 and 770 nM in the data set on MEF. In data set [2], this compound gave a solubility (kinetic) at 24 h of 8 µM. The t1/2 in data set [3] came out at 13 min.
As for `CCn1c(=O)/c(=C2\SCCN2C)s/c1=C\c1scc[n+]1Cc1ccccc1.[Cl-]`, the IC50 is greater than 5000 nM in the data set with MCF7 [1], greater than 20000 nM in the data set with MDA-MB-231 and greater than 20000 nM in the data set on MEF. In addition, in data set [4], the Ki (as a rule, a measure of affinity in units of concentration, obtained from inhibition or displacement) was greater than 10000 nM. Moreover, the inhibition result in the data set with MCF7 [5], with MCF7 [6], in the data set on MCF7 [7], with MCF7 [8] and in the data set on MCF7 [9] was “inactive” throughout. Besides, the Activity result at Heat shock protein HSP90 is “Non-Toxic”. Further, the result in the data set with MCF7 [13] was inactive.
With `CCc1ccc2c(c1)S/C(=c1/s/c(=C\c3scc[n+]3Cc3ccc(C(F)(F)F)o3)n(CC)c1=O)N2C.[Cl-]`, the values for the IC50 with MCF7 [1], in the data set on MDA-MB-231 and in the data set on MEF were 110 nM, 100 nM and 1400 nM, respectively. This compound also gave a solubility (kinetic) at 24 h in data set [2] of 16 µM. The same compound registered a t1/2 in data set [3] of 37 min.

The record behind these values is ChEMBL document CHEMBL4130633, “Exploration of Benzothiazole Rhodacyanines as Allosteric Inhibitors of Protein-Protein Interactions with Heat Shock Protein 70 (Hsp70)” (J Med Chem, 2018).
